Assay results reported in ChEMBL document CHEMBL1240350, “In vitro activity of CEM-101 against Streptococcus pneumoniae and Streptococcus pyogenes with defined macrolide resistance mechanisms” (Antimicrob Agents Chemother, 2010).
Converted amounts (≈) assume the structure as drawn.

Legend:
Assay type in all cases: functional
[1] = tested on: Streptococcus pyogenes; experiment: Antibacterial activity against Streptococcus pyogenes harboring erm(B) gene after overnight incubation by agar dilution method
Method in brief: (§1)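 Clinical isolates collected 1998–2008, with macrolide-resistance genes confirmed by PCR. MICs by agar dilution on Mueller-Hinton agar with 5% sheep blood. Inoculum 10^4 CFU/spot, incubated overnight at 35°C in ambient air. S. pneumoniae ATCC 49619 was the quality-control strain in every run.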

[2] = tested on: Streptococcus pyogenes; experiment: Antibacterial activity against Streptococcus pyogenes harboring mutation in L4 ribosomal protein after overnight incubation by agar dilution method; method in brief: as §1
[3] = tested on: Streptococcus pneumoniae; experiment: Antibacterial activity against macrolide-resistant Streptococcus pneumoniae harboring mef(A) gene after overnight incubation by agar dilution method
Method in brief: (§2)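 Agar dilution MICs on Mueller-Hinton agar with 5% sheep blood. Inoculum 10^4 CFU/spot, incubated overnight at 35°C in ambient air. Clinical S. pneumoniae or group A streptococcal isolates; resistance genotypes (erm(B), erm(A), mef(A)/mef(E)) were assigned by PCR. S. pneumoniae ATCC 49619 served as QC strain in each run. Range, MIC50 and MIC90 reported per phenotype group.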

[4] = tested on: Streptococcus pneumoniae; experiment: Antibacterial activity against Streptococcus pneumoniae harboring erm(A) gene after overnight incubation by agar dilution method; method in brief: as §1
[5] = tested on: Streptococcus pneumoniae; experiment: Antibacterial activity against penicillin-susceptible Streptococcus pneumoniae after overnight incubation by agar dilution method
Method in brief: (§3)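 Agar dilution on Mueller-Hinton agar supplemented with 5% sheep blood. Inoculum 10^4 CFU/spot, incubated overnight at 35°C in ambient air. Test strains were clinical pneumococcal isolates. S. pneumoniae ATCC 49619 was included as the quality control strain in each run. MIC range, MIC50 and MIC90 were reported for each susceptibility category.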

[6] = tested on: Streptococcus pneumoniae; experiment: Antibacterial activity against Streptococcus pneumoniae harboring erm(B) gene after overnight incubation by agar dilution method; method in brief: as §1
[7] = tested on: Streptococcus pyogenes; experiment: Antibacterial activity against macrolide-resistant Streptococcus pyogenes harboring erm(A) gene after overnight incubation by agar dilution method; method in brief: as §2
[8] = tested on: Streptococcus pneumoniae; experiment: Antibacterial activity against macrolide-resistant Streptococcus pneumoniae harboring erm(B) gene after overnight incubation by agar dilution method; method in brief: as §2
[9] = tested on: Streptococcus pyogenes; experiment: Antibacterial activity against macrolide-resistant Streptococcus pyogenes harboring erm(B) gene after overnight incubation by agar dilution method; method in brief: as §2
[10] = tested on: Streptococcus pyogenes; experiment: Antibacterial activity against macrolide-susceptible Streptococcus pyogenes after overnight incubation by agar dilution method
Method in brief: (§4)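 Agar dilution on Mueller-Hinton agar supplemented with 5% sheep blood, inoculum 10^4 CFU/spot, read after overnight incubation at 35°C in ambient air. Clinical isolates with defined genotypes; S. pneumoniae ATCC 49619 quality control strain included in each run. MIC50/MIC90 are MICs inhibiting 50% and 90% of isolates.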

[11] = tested on: Streptococcus pyogenes; experiment: Antibacterial activity against Streptococcus pyogenes harboring erm(A) gene after overnight incubation by agar dilution method; method in brief: as §1
[12] = tested on: Streptococcus pneumoniae; experiment: Antibacterial activity against quinolone-resistant Streptococcus pneumoniae after overnight incubation by agar dilution method; method in brief: as §3
[13] = tested on: Streptococcus pneumoniae; experiment: Antibacterial activity against Streptococcus pneumoniae harboring mutation in 23S rRNA after overnight incubation by agar dilution method; method in brief: as §1
[14] = tested on: Streptococcus pyogenes; experiment: Antibacterial activity against macrolide-resistant Streptococcus pyogenes harboring mef(A) gene after overnight incubation by agar dilution method; method in brief: as §2
[15] = tested on: Streptococcus pyogenes; experiment: Antibacterial activity against Streptococcus pyogenes harboring mef(A) gene after overnight incubation by agar dilution method; method in brief: as §1
[16] = tested on: Streptococcus pneumoniae; experiment: Antibacterial activity against macrolide-susceptible Streptococcus pneumoniae after overnight incubation by agar dilution method; method in brief: as §2
[17] = tested on: Streptococcus pneumoniae; experiment: Antibacterial activity against quinolone-susceptible Streptococcus pneumoniae after overnight incubation by agar dilution method; method in brief: as §3
[18] = tested on: Streptococcus pneumoniae; experiment: Antibacterial activity against penicillin-intermediate Streptococcus pneumoniae after overnight incubation by agar dilution method; method in brief: as §4
[19] = tested on: Streptococcus pneumoniae; experiment: Antibacterial activity against Streptococcus pneumoniae harboring mef(A) gene after overnight incubation by agar dilution method; method in brief: as §1

Row | SMILES | MIC50 [1] [µg/mL] | MIC90 [1] [µg/mL] | MIC [2] [µg/mL] | MIC50 [3] [µg/mL] | MIC90 [3] [µg/mL] | MIC [4] [µg/mL] | MIC50 [5] [µg/mL] | MIC90 [5] [µg/mL] | MIC50 [7] [µg/mL] | MIC90 [7] [µg/mL] | MIC50 [9] [µg/mL] | MIC90 [9] [µg/mL] | MIC50 [10] [µg/mL] | MIC90 [10] [µg/mL] | MIC50 [11] [µg/mL] | MIC90 [11] [µg/mL] | MIC50 [12] [µg/mL] | MIC [13] [µg/mL] | other results
1 | COc1c(N2C[C@@H]3CCCN[C@@H]3C2)c(F)cc2c(=O)c(C(=O)O)cn(C3CC3)c12 [MOXIFLOXACIN] | 0.25 (≈ 0.623 µM) | 0.25 (≈ 0.623 µM) | 0.25 (≈ 0.623 µM) | 0.25 (≈ 0.623 µM) | 0.5 (≈ 1.25 µM) | 0.25 (≈ 0.623 µM) | 0.5 (≈ 1.25 µM) | 4 (≈ 9.96 µM) | 0.25 (≈ 0.623 µM) | 0.25 (≈ 0.623 µM) | 0.25 (≈ 0.623 µM) | 0.25 (≈ 0.623 µM) | 0.25 (≈ 0.623 µM) | 0.25 (≈ 0.623 µM) | 0.25 (≈ 0.623 µM) | 0.25 (≈ 0.623 µM) | 4 (≈ 9.96 µM) | 0.25 (≈ 0.623 µM) | MIC50 [6]: 0.25 µg/mL (≈ 0.623 µM); MIC90 [6]: 0.5 µg/mL (≈ 1.25 µM); MIC50 [8]: 0.25 µg/mL (≈ 0.623 µM); MIC90 [8]: 0.5 µg/mL (≈ 1.25 µM); MIC90 [12]: 4 µg/mL (≈ 9.96 µM)
2 | CC[C@H]1OC(=O)[C@H](C)[C@@H](O[C@H]2C[C@@](C)(OC)[C@@H](O)[C@H](C)O2)[C@H](C)[C@@H](O[C@@H]2O[C@H](C)C[C@H](N(C)C)[C@H]2O)[C@](C)(O)C[C@@H](C)C(=O)[C@H](C)[C@@H](O)[C@]1(C)O [ERYTHROMYCIN] | > 64 | > 64 | 2 (≈ 2.73 µM) | 4 (≈ 5.45 µM) | 32 (≈ 43.6 µM) | 2 (≈ 2.73 µM) | 4 (≈ 5.45 µM) | > 64 | 4 (≈ 5.45 µM) | > 64 | > 64 | > 64 | 0.06 (≈ 0.0818 µM) | 0.125 (≈ 0.17 µM) | 4 (≈ 5.45 µM) | > 64 | 0.06 (≈ 0.0818 µM) | 8 (≈ 10.9 µM) | MIC50 [14]: 16 µg/mL (≈ 21.8 µM); MIC90 [14]: 32 µg/mL (≈ 43.6 µM); MIC50 [15]: 16 µg/mL (≈ 21.8 µM); MIC90 [15]: 32 µg/mL (≈ 43.6 µM); MIC50 [16]: 0.06 µg/mL (≈ 0.0818 µM); MIC90 [16]: 0.125 µg/mL (≈ 0.17 µM); MIC50 [17]: > 64 µg/mL; MIC90 [17]: > 64 µg/mL; MIC50 [18]: > 64 µg/mL; MIC90 [18]: > 64 µg/mL; MIC50 [19]: 4 µg/mL (≈ 5.45 µM); MIC90 [19]: 32 µg/mL (≈ 43.6 µM)
